An excerpt weighted towards active compounds, which were near 0.97% of everything screened.
Beta2AR agonist: agonists of human beta-2 adrenergic receptor inducing internalization | P07550 | Am2.2-beta2AR cells, FAP receptor internalization, flow cytometry | response, % (no concentration beside the values) | 340,000 tested, 0.43% active;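 active = response above a set limit, near 3 SD of response in nonfluorescent compounds, cut at about 42% in these data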
Target sequence (P07550 whole entry, looked up): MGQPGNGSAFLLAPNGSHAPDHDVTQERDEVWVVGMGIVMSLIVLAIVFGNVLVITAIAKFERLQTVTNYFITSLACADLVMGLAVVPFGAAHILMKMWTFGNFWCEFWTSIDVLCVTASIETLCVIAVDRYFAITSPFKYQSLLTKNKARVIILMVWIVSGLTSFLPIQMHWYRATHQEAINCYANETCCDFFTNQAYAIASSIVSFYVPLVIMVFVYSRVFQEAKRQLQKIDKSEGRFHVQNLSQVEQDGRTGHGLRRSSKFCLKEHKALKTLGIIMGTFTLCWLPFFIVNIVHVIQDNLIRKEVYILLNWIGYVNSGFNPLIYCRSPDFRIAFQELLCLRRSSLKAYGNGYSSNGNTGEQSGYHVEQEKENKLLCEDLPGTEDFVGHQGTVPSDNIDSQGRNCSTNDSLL
L929 necroptosis: L929 zVAD cell death inhibition. L929 zVAD necroptosis rescue, ATP luminescence, 24 h; with zVAD 60 µM. viability rescue, % at 10 µM. 220,000 tested, 0.38% active. AID 1377;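 active = activation, scaled between plate controls, above about 75%, limit read from the data; inactive = activation under that limit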
Dynein cargo inh: dynein cargo transport inhibition; 220,000 tested, 0.47% active; 3617.4 mouse cells, GR-EGFP nuclear translocation imaging; test concentration mostly 20 µM; stimulated with dexamethasone, 1 µM; active compounds read low; z-score, hits read low; AID 1381;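 active = plate z-score of nuclear minus cytoplasmic receptor signal below a set negative limit, without overly bright fluorescence or cell loss, cut at about -3.5 in these data, passing the limit was not always enough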;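 note: z-score of nuclear minus cytoplasmic ring GR-EGFP intensity difference per well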
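Buffer or medium: tet-free medium with charcoal-stripped serum / Also added: dexamethasone agonist, 1.0 µM final, for 30 min / Timing: induction 48 h, compound 1 h, agonist 30 min / Measured by: high-content fluorescence imaging after fixation / Read-out: nuclear-to-cytoplasmic GR-EGFP distribution per well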
Mdm2 ligase inh: inhibitors of human Mdm2 E3 ubiquitin ligase | signal enhancement, % at 5 µM | Q00987 | 210,000 tested, 0.11% active | cell-based MDM2 ubiquitination luciferase reporter, 2 h; 0 = plate control, 100 = twice control, blank-subtracted | AID 1230;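 active = signal enhancement of 30% or more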;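 note: luminescence tracks abundance of the self-degrading MDM2-luciferase fusion protein; higher signal means inhibition of MDM2 E3 ligase activity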
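System: stable MDM2–luciferase fusion reporter cells / Input: 2000 cells seeded into each well / Schedule: 4 h settle plus 2 h compound, 37 °C / Compound: single-point 5 µM / Buffer or medium: cells held in DMEM / Benchmarks: control and blank well means / Evaluation: percent signal gain over controls, blank-subtracted / Measured by: luciferase luminescence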
TNF death inh: blocks TNF-alpha induced death of Jurkat FADD-/- cells; activation (protection from cell death), % at 10 µM; AID 463075; 220,000 tested, 0.068% active; Jurkat FADD-/- TNF necroptosis rescue, ATP luminescence, 24 h; 0 = TNF only, 100 = no-TNF cells;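 active = activation, meaning protection from cell death, of at least 50% relative to plate controls; inactive = activation below 50%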;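 note: necroptosis triggered by 40 ng/mL TNF-alpha added together with compound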
Hits are given with their value.

What do the screens show for `CC1CCC(C(=O)NC(C(=O)NCCc2ccc(S(N)(=O)=O)cc2)C(C)C)CC1` (stereo unspecified)?
Beta2AR agonist: inactive

How did Cc1cc(C)n(C(=O)CCCCCCCC(=O)n2nc(C)cc2C)n1 do in these assays?
Beta2AR agonist: inactive; L929 necroptosis: inactive; Dynein cargo inh: inactive; Mdm2 ligase inh: inactive; TNF death inh: inactive

What do the screens show for `CN(CC(=O)NCCc1ccccc1)CC(=O)Nc1cccc(F)c1`?
Beta2AR agonist: inactive

Results for Cc1ccc(-n2c(Cl)c(Cl)nc(Cl)c2=O)cc1 ?
Beta2AR agonist: 50.3; L929 necroptosis: inactive; Dynein cargo inh: -4.1; Mdm2 ligase inh: inactive; TNF death inh: inactive

How did CN(C)CCCNC(=S)NCC(c1ccc(Cl)cc1Cl)c1c[nH]c2ccccc12 (stereo unspecified) do in these assays?
Beta2AR agonist: 47

Results for CC1(C)CC(CCC(=O)Nc2ccc(S(N)(=O)=O)cc2)C(=O)O1 (stereo unspecified) ?
Beta2AR agonist: inactive; L929 necroptosis: inactive; Dynein cargo inh: inactive; Mdm2 ligase inh: inactive; TNF death inh: inactive

What do the screens show for `COC(=O)c1cc(=O)n(Cc2ccco2)c(=Nc2ccc(F)cc2)s1`?
Beta2AR agonist: inactive; L929 necroptosis: inactive; Dynein cargo inh: -4.64; Mdm2 ligase inh: inactive; TNF death inh: inactive

How did CC(C)Oc1ccc(/C=C/C(=O)NCC2COc3ccccc3O2)cc1 (stereo unspecified) do in these assays?
Beta2AR agonist: 58.4; L929 necroptosis: inactive; Dynein cargo inh: inactive; Mdm2 ligase inh: inactive; TNF death inh: inactive

What do the screens show for `N#Cc1cc(Sc2ccccn2)c(Sc2ccccn2)cc1C#N`?
Beta2AR agonist: 58.0; L929 necroptosis: inactive; Dynein cargo inh: inactive; Mdm2 ligase inh: inactive; TNF death inh: inactive

How did O=C(NCc1ccccc1)[C@]1(C(F)(F)F)C[C@H](CCc2ccccc2)CCCO1 do in these assays?
Beta2AR agonist: inactive

How did COc1cc(/C=C2/C(=N)N3OC(C)=CC3=NC2=O)ccc1OC(=O)c1ccco1 do in these assays?
Beta2AR agonist: inactive; L929 necroptosis: inactive; Dynein cargo inh: inactive; Mdm2 ligase inh: 32.4; TNF death inh: inactive

How did COCCCNC(=O)c1c(N)n(-c2ccc3c(c2)OCO3)c2nc3ccccc3nc12 do in these assays?
Beta2AR agonist: inactive; L929 necroptosis: 83.8; Dynein cargo inh: inactive; Mdm2 ligase inh: inactive; TNF death inh: inactive

What do the screens show for `CCOC(=O)c1c(C)[nH]c(C(=O)N/N=C/c2cccc(OC)c2)c1C`?
Beta2AR agonist: inactive; L929 necroptosis: inactive; Dynein cargo inh: inactive; Mdm2 ligase inh: inactive; TNF death inh: inactive

How did COC(=O)c1cc2n(n1)CCN(Cc1ccccc1Cl)C2=O do in these assays?
Beta2AR agonist: inactive; L929 necroptosis: inactive; Dynein cargo inh: inactive; Mdm2 ligase inh: inactive; TNF death inh: inactive

How did O=C1ON=C(c2ccccc2)/C1=C/c1ccc(OS(=O)(=O)c2ccccc2)cc1 do in these assays?
Beta2AR agonist: inactive; L929 necroptosis: inactive; Dynein cargo inh: -4.02; Mdm2 ligase inh: inactive; TNF death inh: inactive

What do the screens show for `Cc1ccc(S(=O)(=O)N2CCN(C(=O)CSc3ncn[nH]3)CC2)c(C)c1`?
Beta2AR agonist: inactive

What do the screens show for `C#CCOCCOCCOCCNc1nc(N2CCN(C(=O)CCCCCCCCCCNC(=O)Cn3cc(CCCCCN)nn3)CC2)nc(N2CCN(C(=O)CCCCCCCCCCNC(=O)Cn3cc(CCCCCN)nn3)CC2)n1`?
Beta2AR agonist: 45

How did Cc1cc(C)cc(N=Cc2ccc([N+](=O)[O-])s2)c1 do in these assays?
Beta2AR agonist: inactive; L929 necroptosis: inactive; Dynein cargo inh: inactive; Mdm2 ligase inh: inactive; TNF death inh: inactive

What do the screens show for `CCOc1ccc(NC(=O)c2ccc3nccnc3c2)cc1`?
Beta2AR agonist: inactive; L929 necroptosis: inactive; Dynein cargo inh: inactive; Mdm2 ligase inh: inactive; TNF death inh: inactive

Results for CC(=O)OCC1=C(C(=O)O)N2C(=O)C(NC(=O)CCn3nc(C)c(Cl)c3C)C2SC1 (stereo unspecified) ?
Beta2AR agonist: inactive; L929 necroptosis: inactive; Dynein cargo inh: inactive; Mdm2 ligase inh: inactive; TNF death inh: inactive

How did CCOc1cc(/C=C(/C#N)C(=O)Nc2ccc(O)cc2)cc(Br)c1O do in these assays?
Beta2AR agonist: 52; L929 necroptosis: inactive; Dynein cargo inh: inactive; Mdm2 ligase inh: inactive; TNF death inh: inactive

Results for COc1cccc(OC)c1C(=O)NC(=S)Nc1cccc(NC(=O)c2ccco2)c1 ?
Beta2AR agonist: inactive; L929 necroptosis: inactive; Dynein cargo inh: inactive; Mdm2 ligase inh: inactive; TNF death inh: inactive

What do the screens show for `Cc1cc([N+](=O)[O-])nn1Cn1nc([N+](=O)[O-])cc1C`?
Beta2AR agonist: inactive; L929 necroptosis: inactive; Dynein cargo inh: inactive; Mdm2 ligase inh: inactive; TNF death inh: inactive

How did O=Nc1c(-c2c(O)[nH]c3cc(Br)ccc23)[nH]c2ccccc12 do in these assays?
Beta2AR agonist: 43.2

What do the screens show for `CN(c1ccccc1)S(=O)(=O)c1nnc(NC(=O)COc2ccccc2)s1`?
Beta2AR agonist: inactive

What do the screens show for `FC(F)(F)C1=Nc2cccc3cccc(c23)N1`?
Beta2AR agonist: 82

How did N#C/C(=C/c1cccc([N+](=O)[O-])c1)C(=O)Nc1ccccc1O do in these assays?
Beta2AR agonist: 57.4; L929 necroptosis: inactive; Dynein cargo inh: inactive; Mdm2 ligase inh: inactive; TNF death inh: inactive

What do the screens show for `Cc1nc(CSc2nsc(/C=C/N(C)C)c2C#N)cs1`?
Beta2AR agonist: inactive; L929 necroptosis: inactive; Dynein cargo inh: inactive; Mdm2 ligase inh: 31.1; TNF death inh: inactive

How did COc1ccc(C(=O)N(C)C2CCCCC2)cc1S(=O)(=O)N1CCOCC1 do in these assays?
Beta2AR agonist: inactive

How did Cc1ccc(-c2nn(-c3ccccc3)cc2C(=O)N2CCN(c3ccccn3)CC2)cc1 do in these assays?
Beta2AR agonist: inactive; L929 necroptosis: inactive; Dynein cargo inh: inactive; Mdm2 ligase inh: inactive; TNF death inh: inactive

What do the screens show for `Cc1ccc(S(=O)(=O)/N=C2\C=C(Nc3ccc(O)cc3)C(=O)c3ccccc32)cc1`?
Beta2AR agonist: 74.3

What do the screens show for `CCNC(=O)/C(C#N)=C/c1c(N2CCOCC2)nc2ccccn2c1=O`?
Beta2AR agonist: 46.7; L929 necroptosis: inactive; Dynein cargo inh: inactive; Mdm2 ligase inh: inactive; TNF death inh: inactive

Results for Nc1nnc(CSc2ccc(Cl)cc2)s1 ?
Beta2AR agonist: inactive; L929 necroptosis: 104; Dynein cargo inh: inactive; Mdm2 ligase inh: inactive; TNF death inh: inactive

Source: PubChem
